Measurements published in ChEMBL document CHEMBL1255465, “Persistence of uropathogenic Escherichia coli in the face of multiple antibiotics” (Antimicrob Agents Chemother, 2010).
Active and inactive are the calls of the source. The calls are words filed in the database; no cut-off is given here.

Experiments:
Escherichia coli [1] = test: Antibacterial activity against uropathogenic Escherichia coli UTI89 isolated from urine samples of infected CBA/J mouse after 24 hrs by disk diffusion assay; type: functional, organism-based
Summary of the method: (§1)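 Urine collected by gentle bladder pressure 2 h after oral dosing of UTI89-infected CBA/J mice. 10 μl spotted on 7-mm filter discs, placed on fresh UTI89 lawns on LB agar. Clearance diameter measured after 24 h at 37°C. Urine drug level calculated from standard curves of discs holding known antibiotic concentrations.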

Escherichia coli [2] = test: Antibacterial activity against uropathogenic Escherichia coli UTI89 infected in CBA/J mouse assessed as decrease in bacterial invasion into layers of urothelium at 1 mg/kg, po administered on day 3 postinfection daily for 3 days measured on day 9 post-inoculation in presence of Triton X-100; type: functional, organism-based; parameters: dose 1 mg/kg
[3] = Drug level in Escherichia coli UTI89-infected CBA/J mouse urine at 1 mg/kg, po after 2 hrs; type: ADME, organism-based; parameters: dose 1 mg/kg, route oral; settings: in vivo; summary of the method: as §1
Escherichia coli [4] = test: Antibacterial activity against uropathogenic Escherichia coli UTI89 assessed as degradation of preexisting biofilm after 24 hrs by microscopy; type: functional, organism-based
Summary of the method: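 UTI89 diluted 1:100 into M9 medium and grown statically 48 h at 37°C in microtiter wells. Nonadherent cells removed, fresh M9 ± drug added for 24 h, using the higher of two tested concentrations. Viable bacteria in biofilms visualized by Live/Dead BacLight staining and microscopy.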

Escherichia coli [5] = test: Antibacterial activity against uropathogenic Escherichia coli UTI89 infected in CBA/J mouse assessed as decrease in bacterial load in bladder at 1 mg/kg, po administered on day 3 postinfection daily for 3 days measured on day 9 post-inoculation; type: functional, organism-based; parameters: dose 1 mg/kg; settings: Urinary bladder
Summary of the method: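 Female CBA/J mice, 7–8 weeks old, inoculated transurethrally with ~10^7 CFU UTI89 (24-h static LB culture) in 50 μl PBS. From day 3, one oral gavage daily for 3 days, 50 μl; controls given water. On day 9, bladders homogenized in PBS with 0.025% Triton X-100 and plated on LB agar for CFU. 11 mice from two experiments; Mann-Whitney U test.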

Escherichia coli [6] = test: Antibacterial activity against uropathogenic Escherichia coli UTI89 infected in CBA/J mouse assessed as decrease in bacterial invasion into layers of urothelium at 1 mg/kg, po administered on day 3 postinfection daily for 3 days measured on day 9 post-inoculation; type: functional, organism-based; parameters: dose 1 mg/kg
Escherichia coli [7] = test: Antibacterial activity against uropathogenic Escherichia coli UTI89 infected in human 5637 cells assessed as decrease in intracellular bacterial level at 700 to 1000 ug/ml after 12 hrs by serial dilution method; type: functional, organism-based
Summary of the method: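 Confluent 5637 monolayers in triplicate infected with UTI89 (24-h static LB culture, type 1 pili) at MOI ~15 and spun 600 × g for 5 min. After 2 h: gentamicin 100 μg/ml for 2 h, then 10 μg/ml for 14 h. Then 12 h with drug at two concentrations. Cells lysed in 0.4% Triton X-100 and plated on LB agar. Titers expressed relative to 800 μg/ml gentamicin. ≥3 independent assays.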

5637 [8] = test: Cytotoxicity against human 5637 cells assessed as mild induction of cell death by trypan blue exclusion assay; type: cell-based
Summary of the method: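 Integrity of 5637 cells after drug treatment assessed by 0.4% trypan blue exclusion, following a standard protocol.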

Escherichia coli [9] = test: Antibacterial activity against uropathogenic Escherichia coli UTI89 assessed as inhibition of biofilm formation after 24 hrs by microtiterplate-based assay; type: functional, organism-based
Summary of the method: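 Biofilms of UTI89 formed for 48 h at 37°C without shaking in M9 (1:100 inoculum, triplicate wells). Fresh M9 ± drug (higher of two tested concentrations) then added for 24 h. Biomass stained with 0.1% crystal violet, solubilized in DMSO, read at A562, and expressed relative to untreated controls. Three independent experiments.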

5637 [10] = test: Cytotoxicity against human 5637 cells assessed as mild induction of cell death by LDH release assay; type: cell-based

For `C[C@@H]1O[C@@H]1P(=O)(O)O` [FOSFOMYCIN], the Activity (Escherichia coli [1]) was “Active”, the inhibition (Escherichia coli [2]) was “Active” and the Drug uptake [3] was 4 µg/mL. The Activity (Escherichia coli [4]) was “Active”, the inhibition (Escherichia coli [5]) was “inactive” and the inhibition (Escherichia coli [6]) was “inactive”. The inhibition (Escherichia coli [7]) was “Active”, the Activity 5637 [8] was “Toxic” and the Biofilm inhibition activity (Escherichia coli [9]) was “Active”. The Activity 5637 [10] was “Toxic”.
